The EternaBench riboswitch data

Test system: MS2 coat protein
Test: apparent Kd, MS2 coat protein; higher = weaker binding; RNA-MaP array; tryptophan 2.4 mM where present
Outline: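 Each design was made on Illumina sequencing-chip clusters by stalled E. coli RNA polymerase and titrated with SNAP-549-labelled MS2 coat protein from 0.7 or 1.5 nM, doubling to 3 µM, in the absence and then the presence of constant ligand. The buffer was 100 mM Tris-HCl pH 7.5, 80 mM KCl, 4 mM MgCl2, BSA, DTT, yeast tRNA and Tween-20. The apparent Kd is the median of filtered per-cluster fits of binding curves, with green signal normalised to red-channel RNA signal and control-cluster median Fmax.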

[1] = designed as: OFF switch for tryptophan, no ligand
[2] = ligand present: tryptophan, designed as: OFF switch for tryptophan
[3] = designed as: ON switch for tryptophan, no ligand
[4] = ligand present: tryptophan, designed as: ON switch for tryptophan

## AGUAUUGGAAACAGUACUAGUGAUCCGGUCCGAGGACCGGUACGGCCGCCACUCGAUUUAAAUAAACAUGAGGAUCACCCAUGUA
[1]
  apparent Kd: 13.8 nM
[2]
  apparent Kd: 25.2 nM

## AGCCACUCGAGUGAUCCUCACGAGUGGCUACGAGGACCGGUACGGCCGCCACUCGAAUUAACAUGAGGAUCACCCAUGUAAUAAU
[3]
  apparent Kd: 152 nM
[4]
  apparent Kd: 39.6 nM

## CGAAUAUAGACGGCCGCCACUCUACAAACAUGAGGAUCACCCAUGUUCACAUAGAGGAAACUCAUGAGGACCGGGUCAUAGGCUU
[3]
  apparent Kd: 23.4 nM
[4]
  apparent Kd: 20 nM

## AAGCUUCGCAUAGGAAAACUAUGUGAAGCUCGAGGACCGGUACGGCCGCCACUCGUCCUCAACAUGAGGAUCACCCAUGUAAUAA
[1]
  apparent Kd: 22.5 nM
[2]
  apparent Kd: 28.2 nM

## UAAUAAGUGCCGGUUCUCAGAUCCUCAUGUCGAGGACCGGUACGGCCGCCACUCGAAACAUGAGGAUCACCCAUGUAAUAAUAAU
[1]
  apparent Kd: 51.8 nM
[2]
  apparent Kd: 34.1 nM

## GAGUAGAAGACGGCCGCCACUAAACAUGAGGAUCACCCAUGUCGUGAUCCGUUACCUAGAGUAGAUAGGACCGGGUCAUAUAGUC
[1]
  apparent Kd: 30.4 nM
[2]
  apparent Kd: 30.9 nM

## ACGGAGAUGUCGGCCGCCACUGAACUCAUGUUCAACAUGAGGAUCACCCAUGUACCUUAGUUUAUCAGGACCGGGACAUAUACGA
[1]
  apparent Kd: 116 nM
[2]
  apparent Kd: 48.1 nM

## GGAGUCGUCACGGCCGCCACUGCGGUGGUGUGACAUGAGGAUCACCCAUGUUGUCAUGCGGCCCUUAGGACCGGGUGUCGGUUCC
[1]
  apparent Kd: 51.5 nM
[2]
  apparent Kd: 59.1 nM

## GGCACAUAGUCGGCCGCCACUAGAAUAAGAAGGGAAAACAUGAGGAUCACCCAUGUAAAAGGGACUAGGACCGGGACUAUGUGCC
[1]
  apparent Kd: 13.9 nM
[2]
  apparent Kd: 13 nM

## AGGUGCUGAUCGGCCGCCACUGAGAGGACGUGAACUUUAGCUGGUUACAUGAGGAUCACCCAUGUCAGGACCGGGAUUAGUUUGC
[1]
  apparent Kd: 9.26 nM
[2]
  apparent Kd: 17.4 nM

## CACGAAAGAUCGGCCGCCACUAUUUGAUGUGUUCUUUCACAUGAGGAUCACCCAUGUUCUUUCUUUAGGACCGGGAUUGAGCGUG
[1]
  apparent Kd: 99.4 nM
[2]
  apparent Kd: 49.5 nM

## UAUCGUCAGACGGCCGCCACUAGAACAUGAGGAUCACCCAUGUACCCGGUCCAUUCCUCAUUAACUAGGACCGGGUCUGACGAAU
[1]
  apparent Kd: 125 nM
[2]
  apparent Kd: 30.2 nM

## AUAAGCUGUACCGGAAUAUCCUCAUGUAUACGAGGACCGGUACGGCCGCCACUCGAUAACAUGAGGAUCACCCAUGUAAUAAUAA
[1]
  apparent Kd: 11.2 nM
[2]
  apparent Kd: 11.2 nM

## AGAUGAGUCACGGCCGCCACUCACUUCAGGUUCACCCUUGGUUAACAUGAGGAUCACCCAUGUGGGAGGACCGGGUGAUGAGCAU
[1]
  apparent Kd: 16.2 nM
[2]
  apparent Kd: 12.8 nM

## UACUUGCUGACGGCCGCCACUAGAACAUGAGGAUCACCCAUGUACCCGGUCCUAAUCCUCAUGACUAGGACCGGGUCAGCAAGAU
[1]
  apparent Kd: 22.4 nM
[2]
  apparent Kd: 21.5 nM

## AGAGCAUUGACGGCCGCCACUCAUGUCACAUGAGGAUCACCCAUGUGAUGGGUGAUCGCCCGGUUGAGGACCGGGUCAAUGCUCA
[3]
  apparent Kd: 43 nM
[4]
  apparent Kd: 28.5 nM

## UGGAGUAGGACGGCCGCCACUAUACAAUGUGUAUACAUGAGGAUCACCCAUGUAAUCCUCGGAGAUAGGACCGGGUCAAGUUGUG
[1]
  apparent Kd: 53.6 nM
[2]
  apparent Kd: 50.5 nM

## ACAUGAGGAUCACCCAUGUGUGUAAAUCCUCGAGGACCGGUACGGCCGCCACUCGAACGAGUGUAAGUUGAAUGUAACAUUCAAC
[3]
  apparent Kd: 85.5 nM
[4]
  apparent Kd: 33.7 nM

## AGCAACAAGUCGGCCGCCACUCAUAUUACAUGAGGAUCACCCAUGUUUACAUCAAGGUCAUAAUAGAGGACCGGGACAGUUGCAU
[3]
  apparent Kd: 34.1 nM
[4]
  apparent Kd: 23.7 nM

## GCGUUCUCUGCGGCCGCCACUCAAGGAGCUACAUAGCUCCUAGACAUGAGGAUCACCCAUGUGGCGAGGACCGGGUAGAUCCUUA
[3]
  apparent Kd: 202 nM
[4]
  apparent Kd: 168 nM

## CUACAUUUGUAGAAACCGGUCAACAUUAUUCGAGGACCGGUACGGCCGCCACUCGUAUAUUUUAAUACAUGAGGAUCACCCAUGU
[3]
  apparent Kd: 11.6 nM
[4]
  apparent Kd: 12.1 nM

## ACAUGAGGAUCACCCAUGUGCAUCACCCGACGAGGACCGGUACGGCCGCCACUCGGGUAUAUAUUUACAUCGGGUGAUUUUACGU
[3]
  apparent Kd: 22.8 nM
[4]
  apparent Kd: 21 nM

## UGUAGUACCAGACAUGAGGAUCACCCAUGUCGAGGACCGGUACGGCCGCCACUCGGCAGUUUGCGUCCUCAGGUACUCCGGGUAA
[1]
  apparent Kd: 13 nM
[2]
  apparent Kd: 15 nM

## UCCUGCAGAGCGGCCGCCACUGUAUUGCGUGAGGAUGACCCAACAUGAGGAUCACCCAUGUUGUUUAGGACCGGGCUUGCCACGA
[1]
  apparent Kd: 14.2 nM
[2]
  apparent Kd: 15.5 nM

## AAACAUGAGGAUCACCCAUGUCCUCCUGUCCGAGGACCGGUACGGCCGCCACUCGGUUCUCGGGAGGAUGGUCAAAGACUAUCCA
[3]
  apparent Kd: 290 nM
[4]
  apparent Kd: 253 nM

## UACAUGAGGAUCACCCAUGUCCCAUGUGAACGAGGACCGGUACGGCCGCCACUCGAAUAAGGCGGCACAUGAGGAUCACCCACAU
[3]
  apparent Kd: 284 nM
[4]
  apparent Kd: 712 nM
